For 11 compounds, MIC, Ratio and IC50 results are on record in ChEMBL document CHEMBL2057145, “Development of novel antibacterial agents against methicillin-resistant Staphylococcus aureus” (Bioorg Med Chem, 2012).

Structures are written as SMILES. ≈ marks a conversion by molar mass, not a printed value. Where only a bound is given, the exact number is not on record here.

In experiment [1] the test system is Staphylococcus aureus. Put plainly: Antibacterial activity against Staphylococcus aureus ATCC 29213 after 24 hrs by broth microdilution method. It counts as functional. As to conditions: ATCC 29213, 24 h. A general note: Broth dilution looks for growth in wells or tubes with falling amounts of substance.
Experiment [2] is described as follows: Selectivity ratio of IC50 for human HT-29 cells to MIC for Staphylococcus aureus ATCC 29213. It counts as functional. An outline of the steps:
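Ratio of HT-29 IC50 (MTT assay, 24 h exposure) to MIC against S. aureus ATCC 29213 (CLSI broth microdilution, 24 h, 37 °C).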

A further experiment relates to HT-29. Nature of the experiment: Antiproliferative activity against human HT-29 cells after 24 hrs by MTT assay. The note with it: HT-29, 24 h. It is filed as cell-based. A digest of the protocol: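 HT-29 human colon adenocarcinoma cells seeded at 1 × 10⁴ cells/well in RPMI 1640 with 10% FBS and 10 µg/mL gentamicin, left overnight at 37 °C, 5% CO₂. Medium then replaced with medium holding test agents (final DMSO 0.1%; DMSO-only controls), at least 6 wells per condition, for 24 h. Viability read by MTT (0.5 mg/mL, 2 h, 37 °C), DMSO solubilization, absorbance 570 nm.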
On the technique in general: Tetrazolium dyes change colour on reduction, which living cells bring about.

Experiment [3] deals with Staphylococcus epidermidis. Nature of the experiment: Antibacterial activity against Staphylococcus epidermidis ATCC 35984 after 24 hrs by broth microdilution method. As to conditions: RP62A. It is filed as functional.
Experiment [4] concerns Staphylococcus lugdunensis. Put plainly: Antibacterial activity against Staphylococcus lugdunensis isolate NTUH after 24 hrs by broth microdilution method. It counts as functional.
Experiment [5] relates to Staphylococcus intermedius. Put plainly: Antibacterial activity against Staphylococcus intermedius ATCC 29663 after 24 hrs by broth microdilution method. The note with it: ATCC 29663, 24 h. It counts as functional.
For another experiment, the system named is Staphylococcus hominis. Nature of the experiment: Antibacterial activity against Staphylococcus hominis ATCC 27844 after 24 hrs by broth microdilution method. It is filed as functional. The note with it: ATCC 27844, 24 h.
Experiment [6] has as its system Staphylococcus aureus. Put plainly: Antibacterial activity against methicillin-resistant Staphylococcus aureus ATCC 33592 after 24 hrs by broth microdilution method. It counts as functional. As to conditions: ATCC 33592, 24 h. An outline of the steps: (§1)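 CLSI broth microdilution. Bacteria grown overnight on LB agar, suspended in PBS, then exposed to test agents at 0.25 to 64 µg/mL in triplicate. Incubation 37 °C for 24 h. MIC is the lowest concentration with no visible bacterial growth. DMSO stocks diluted in culture medium to a final DMSO of 0.1%.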

Experiment [7] deals with Staphylococcus aureus. Nature of the experiment: Antibacterial activity against Staphylococcus aureus ATCC 12598 after 24 hrs by broth microdilution method. It is filed as functional. The note with it: ATCC 12598, 24 h. A digest of the protocol:
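CLSI broth microdilution. Incubation 37 °C for 24 h. MIC is the lowest concentration with no visible bacterial growth. DMSO stocks diluted in culture medium to a final DMSO of 0.1%.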

Experiment [8] has as its system Staphylococcus saprophyticus. Nature of the experiment: Antibacterial activity against Staphylococcus saprophyticus ATCC 15305 after 24 hrs by broth microdilution method. It counts as functional. The note with it: ATCC 15305, 24 h.
Experiment [9] deals with Staphylococcus haemolyticus. Nature of the experiment: Antibacterial activity against Staphylococcus haemolyticus ATCC 29970 after 24 hrs by broth microdilution method. It counts as functional. The note with it: ATCC 29970, 24 h.
The subject of experiment [10] is Staphylococcus aureus. Put plainly: Antibacterial activity against methicillin-resistant Staphylococcus aureus expressing […] subtype VT after 24 hrs by broth microdilution method. It is filed as functional. An outline of the steps: as §1
The test system of experiment [11] is Staphylococcus epidermidis. Nature of the experiment: Antibacterial activity against Staphylococcus epidermidis ATCC 12228 after 24 hrs by broth microdilution method. The note with it: ATCC 12228, 24 h. It counts as functional.
The subject of experiment [12] is Staphylococcus aureus. Put plainly: Antibacterial activity against methicillin-resistant Staphylococcus aureus ATCC 49476 after 24 hrs by broth microdilution method. As to conditions: ATCC 49476, 24 h.

With `NCCCC[C@@H](N)C(=O)Nc1ccc(-n2nc(C(F)(F)F)cc2-c2ccc3c(c2)Nc2ccccc2S3)cc1`, the MIC (against Staphylococcus aureus [1]; in [3]) was 4 µg/mL (≈ 7.24 µM) in each case. For the same compound, the Ratio in [2] is recorded as 4.4. The IC50 in the experiment on HT-29 stood at 17.5 µg/mL (≈ 31.7 µM).
As for `NS(=O)(=O)Nc1ccc(-n2nc(C(F)(F)F)cc2-c2ccc3ccccc3c2)cc1`, the minimum inhibitory concentration (MIC) in the experiment on Staphylococcus aureus [1] came to 1 µg/mL (≈ 2.31 µM); in [4], 4 µg/mL (≈ 9.25 µM); in [5] it was 2 µg/mL (≈ 4.63 µM). Further, the Ratio in [2] amounted to 19.
With `CC1(C)S[C@@H]2[C@H](NC(=O)[C@H](N)c3ccccc3)C(=O)N2[C@H]1C(=O)O` [AMPICILLIN], the MIC against Staphylococcus hominis is < 0.0625 µg/mL; in the experiment on Staphylococcus aureus [6], > 64 µg/mL; in the experiment on Staphylococcus aureus [1] it was 8 µg/mL (≈ 22.9 µM); in the experiment on Staphylococcus aureus [7], 0.25 µg/mL (≈ 0.715 µM); in experiment [3] it was 64 µg/mL (≈ 183 µM); in [8], 0.5 µg/mL (≈ 1.43 µM). Moreover, the MIC is 0.25 µg/mL (≈ 0.715 µM) in [9]; 32 µg/mL (≈ 91.6 µM) in experiment [4]; > 64 µg/mL against Staphylococcus aureus [10]; 0.125 µg/mL (≈ 0.358 µM) in experiment [5]; 16 µg/mL (≈ 45.8 µM) in experiment [11]; 64 µg/mL (≈ 183 µM) with Staphylococcus aureus [12].
For `Cc1ccc(-c2ccc(-c3cc(C(F)(F)F)nn3-c3ccc(NS(N)(=O)=O)cc3)cc2)cc1`, the minimum inhibitory concentration (MIC) in the experiment with Staphylococcus aureus [6] was 1 µg/mL (≈ 2.12 µM); in the experiment with Staphylococcus aureus [1], 1 µg/mL (≈ 2.12 µM); in the experiment on Staphylococcus aureus [7], 1 µg/mL (≈ 2.12 µM); in [4], 2 µg/mL (≈ 4.23 µM); in the experiment with Staphylococcus aureus [10], 1 µg/mL (≈ 2.12 µM); in experiment [5], 2 µg/mL (≈ 4.23 µM). Moreover, the MIC (in [11]; in the experiment with Staphylococcus aureus [12]) was 1 µg/mL (≈ 2.12 µM) in each case. For the same compound, in [2], the Ratio was determined as 9.
For the compound `Cc1ccc(-c2cc(C(F)(F)F)nn2-c2ccc(NS(N)(=O)=O)cc2)cc1`, the MIC came to 4 µg/mL (≈ 10.1 µM) in the experiment on Staphylococcus aureus [6]; 4 µg/mL (≈ 10.1 µM) with Staphylococcus aureus [1]; 4 µg/mL (≈ 10.1 µM) with Staphylococcus aureus [7]; 4 µg/mL (≈ 10.1 µM) in experiment [3]; 16 µg/mL (≈ 40.4 µM) in experiment [4]; 4 µg/mL (≈ 10.1 µM) with Staphylococcus aureus [10]. The minimal inhibitory concentration (MIC) in experiment [5] amounted to 8 µg/mL (≈ 20.2 µM); in experiment [11] it was 4 µg/mL (≈ 10.1 µM); in the experiment on Staphylococcus aureus [12] it was 4 µg/mL (≈ 10.1 µM). For the same compound, in experiment [2], the Ratio was 7. For the same compound, in the experiment with HT-29, the half-maximal inhibitory concentration (IC50) was determined as 28 µg/mL (≈ 70.6 µM).
For `NCCC(=O)Nc1ccc(-n2nc(C(F)(F)F)cc2-c2ccc3c(c2)Nc2ccccc2S3)cc1`, the MIC (in the experiment on Staphylococcus aureus [1]; in [3]) was 4 µg/mL (≈ 8.07 µM) throughout. For the same compound, the Ratio in [2] is listed as 1.9. Inhibition with HT-29 was half-maximal at 7.5 µg/mL (≈ 15.1 µM) (IC50).
For the compound `NCCCC[C@H](N)C(=O)Nc1ccc(-n2nc(C(F)(F)F)cc2-c2ccc(-c3ccc(C(F)(F)F)cc3)cc2)cc1`, the MIC (in the experiment on Staphylococcus aureus [1]; in experiment [3]) was 4 µg/mL (≈ 6.95 µM) in each case. Further, in experiment [2], the Ratio came out at 0.8. For the same compound, it took 3.3 µg/mL (≈ 5.73 µM) to reach half-maximal inhibition with HT-29 (IC50).
On to `O=C(N[C@H](CO)[C@H](O)c1ccc([N+](=O)[O-])cc1)C(Cl)Cl` [CHLORAMPHENICOL], for which the minimal inhibitory concentration (MIC) in the experiment on Staphylococcus aureus [6] stood at 64 µg/mL (≈ 198 µM); in the experiment with Staphylococcus aureus [1] it was 8 µg/mL (≈ 24.8 µM); in [3] it was 8 µg/mL (≈ 24.8 µM); in experiment [4], 2 µg/mL (≈ 6.19 µM); in the experiment with Staphylococcus aureus [10], 32 µg/mL (≈ 99 µM).
In the case of `NCCCC[C@H](N)C(=O)Nc1ccc(-n2nc(C(F)(F)F)cc2-c2ccc3c(c2)Nc2ccccc2S3)cc1`, the minimal inhibitory concentration (MIC) against Staphylococcus aureus [1] was found to be 2 µg/mL (≈ 3.62 µM). Also, in experiment [2], the Ratio is recorded as 2.6. The compound further yielded an IC50 with HT-29 of 5.2 µg/mL (≈ 9.41 µM).
`NCC(=O)Nc1ccc(-n2nc(C(F)(F)F)cc2-c2ccc3c(c2)Nc2ccccc2S3)cc1`: the MIC (against Staphylococcus aureus [1]; in experiment [3]) was 4 µg/mL (≈ 8.31 µM) throughout. Further, in [2], the Ratio stood at 1.6.
Regarding `NS(=O)(=O)Nc1ccc(-n2nc(C(F)(F)F)cc2-c2ccc(-c3ccccc3)cc2)cc1`, the MIC against Staphylococcus aureus [6] stood at 1 µg/mL (≈ 2.18 µM); in the experiment with Staphylococcus aureus [1] it was 1 µg/mL (≈ 2.18 µM); with Staphylococcus aureus [7], 1 µg/mL (≈ 2.18 µM); in experiment [4], 2 µg/mL (≈ 4.36 µM); with Staphylococcus aureus [10], 1 µg/mL (≈ 2.18 µM); in experiment [5], 2 µg/mL (≈ 4.36 µM). Moreover, 1 µg/mL (≈ 2.18 µM) was the least that counted as inhibitory in the experiment on Staphylococcus aureus [12] (MIC). In addition, the Ratio in [2] is on record as 16.

What is called MIC is the smallest concentration in the dilution series that meets the test's criterion for growth inhibition. Read a high MIC as a less susceptible organism. As usually defined, the IC50 is the concentration at which inhibition is half-maximal. A low value points to higher potency.
